In the M2OR odorant receptor database:
Positions count from the first letter of the chain named.

Columns and labels:
Details in all cases: stereoisomer not certain
[1] = target: T1, OR51B5 (Homo sapiens) (UniProt Q9H339)
T1 sequence (whole entry): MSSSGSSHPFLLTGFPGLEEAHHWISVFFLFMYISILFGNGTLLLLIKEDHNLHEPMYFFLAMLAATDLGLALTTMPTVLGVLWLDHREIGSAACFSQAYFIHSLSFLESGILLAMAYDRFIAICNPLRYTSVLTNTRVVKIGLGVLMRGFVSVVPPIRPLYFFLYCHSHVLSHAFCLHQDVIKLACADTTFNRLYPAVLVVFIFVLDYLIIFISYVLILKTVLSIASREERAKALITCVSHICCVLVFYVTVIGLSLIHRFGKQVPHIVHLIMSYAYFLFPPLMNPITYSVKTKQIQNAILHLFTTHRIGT
How it was run: (§1)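 Assay methods differ from source to source, frequently being transient luciferase assays in mammalian cell lines. For each receptor–molecule pair, the label responsive (active) applies when the original authors judged the measured signal statistically different from baseline, and non-responsive (inactive) applies otherwise.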

[2] = target: T2, OR4S2 (Homo sapiens) (UniProt Q8NH73)
T2 sequence (whole entry): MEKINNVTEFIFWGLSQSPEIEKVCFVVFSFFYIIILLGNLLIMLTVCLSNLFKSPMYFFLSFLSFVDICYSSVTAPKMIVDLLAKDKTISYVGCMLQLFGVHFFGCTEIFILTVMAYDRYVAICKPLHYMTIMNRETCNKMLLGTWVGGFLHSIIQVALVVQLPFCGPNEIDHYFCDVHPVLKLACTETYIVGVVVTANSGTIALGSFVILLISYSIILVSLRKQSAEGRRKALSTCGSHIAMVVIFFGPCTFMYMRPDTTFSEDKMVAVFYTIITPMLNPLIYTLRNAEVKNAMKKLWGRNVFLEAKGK
How it was run: as §1

[3] = target: T3, OR4X1 (Homo sapiens) (UniProt Q8NH49)
T3 sequence (whole entry): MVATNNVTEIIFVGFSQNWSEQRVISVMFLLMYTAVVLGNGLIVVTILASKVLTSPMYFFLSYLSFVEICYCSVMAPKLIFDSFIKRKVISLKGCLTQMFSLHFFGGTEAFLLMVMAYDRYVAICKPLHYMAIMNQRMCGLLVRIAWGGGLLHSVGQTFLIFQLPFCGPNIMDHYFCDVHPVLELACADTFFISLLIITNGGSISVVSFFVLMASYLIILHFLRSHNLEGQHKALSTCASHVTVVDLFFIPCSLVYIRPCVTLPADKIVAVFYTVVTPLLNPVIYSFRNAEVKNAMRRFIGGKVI
How it was run: as §1

[4] = target: T4, OR4X2 (Homo sapiens) (UniProt Q8NGF9)
T4 sequence (whole entry): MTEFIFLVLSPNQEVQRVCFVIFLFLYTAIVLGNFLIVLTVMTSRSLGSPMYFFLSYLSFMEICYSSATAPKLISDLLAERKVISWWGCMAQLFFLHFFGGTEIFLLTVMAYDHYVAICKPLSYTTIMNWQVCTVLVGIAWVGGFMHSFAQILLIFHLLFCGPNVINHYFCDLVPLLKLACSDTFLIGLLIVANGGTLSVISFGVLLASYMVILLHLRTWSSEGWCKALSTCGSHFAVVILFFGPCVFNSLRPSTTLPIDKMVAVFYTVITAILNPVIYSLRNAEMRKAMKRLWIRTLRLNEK
How it was run: as §1

[5] = target: T5, OR51A2 (Homo sapiens) (UniProt Q8NGJ7)
T5 sequence (whole entry): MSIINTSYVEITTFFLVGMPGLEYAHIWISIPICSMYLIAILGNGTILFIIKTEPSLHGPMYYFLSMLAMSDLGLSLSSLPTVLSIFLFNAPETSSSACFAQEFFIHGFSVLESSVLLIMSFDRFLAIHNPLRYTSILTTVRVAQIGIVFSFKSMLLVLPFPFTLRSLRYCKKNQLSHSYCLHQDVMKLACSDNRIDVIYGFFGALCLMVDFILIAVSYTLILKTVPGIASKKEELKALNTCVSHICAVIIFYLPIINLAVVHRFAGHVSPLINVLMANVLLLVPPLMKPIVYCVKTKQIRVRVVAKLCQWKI
How it was run: as §1

[6] = target: T6, OR51A4 (Homo sapiens) (UniProt Q8NGJ6)
T6 sequence (whole entry): T5 sequence (whole entry) with G59E, T94I, S97N, S167N, P227L, E235Q, G267R, M288T, K289N, W311R
How it was run: as §1

[7] = target: T7, OR51A7 (Homo sapiens) (UniProt Q8NH64)
T7 sequence (whole entry): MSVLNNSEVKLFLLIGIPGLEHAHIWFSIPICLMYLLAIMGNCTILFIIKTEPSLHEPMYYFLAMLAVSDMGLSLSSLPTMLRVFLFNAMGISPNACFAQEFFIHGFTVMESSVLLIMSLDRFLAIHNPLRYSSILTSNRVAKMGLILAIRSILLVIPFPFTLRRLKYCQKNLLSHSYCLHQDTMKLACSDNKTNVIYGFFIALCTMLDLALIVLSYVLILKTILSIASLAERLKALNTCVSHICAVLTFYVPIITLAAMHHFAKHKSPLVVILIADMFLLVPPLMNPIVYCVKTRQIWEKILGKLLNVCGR
How it was run: as §1

[8] = target: T8, OR51B2 (Homo sapiens) (UniProt Q9Y5P1)
T8 sequence (whole entry): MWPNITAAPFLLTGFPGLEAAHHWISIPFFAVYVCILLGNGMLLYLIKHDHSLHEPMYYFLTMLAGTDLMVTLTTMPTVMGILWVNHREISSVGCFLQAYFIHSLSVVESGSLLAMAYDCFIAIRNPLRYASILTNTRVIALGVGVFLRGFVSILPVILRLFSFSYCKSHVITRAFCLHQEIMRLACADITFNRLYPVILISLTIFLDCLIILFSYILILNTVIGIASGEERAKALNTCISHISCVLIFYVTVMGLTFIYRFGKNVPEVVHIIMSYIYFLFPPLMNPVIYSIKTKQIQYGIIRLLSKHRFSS
How it was run: as §1

[9] = target: T9, OR51B4 (Homo sapiens) (UniProt Q9Y5P0)
T9 sequence (whole entry): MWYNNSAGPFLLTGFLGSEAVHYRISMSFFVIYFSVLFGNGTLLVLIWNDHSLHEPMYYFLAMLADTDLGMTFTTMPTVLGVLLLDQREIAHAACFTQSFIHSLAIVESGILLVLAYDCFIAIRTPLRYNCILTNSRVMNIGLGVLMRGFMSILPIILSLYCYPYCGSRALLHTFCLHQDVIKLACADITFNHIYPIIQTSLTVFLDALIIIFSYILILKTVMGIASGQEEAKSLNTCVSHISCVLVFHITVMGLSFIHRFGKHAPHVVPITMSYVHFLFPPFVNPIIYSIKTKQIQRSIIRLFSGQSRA
How it was run: as §1

[10] = target: T10, OR51B6 (Homo sapiens) (UniProt Q9H340)
T10 sequence (whole entry): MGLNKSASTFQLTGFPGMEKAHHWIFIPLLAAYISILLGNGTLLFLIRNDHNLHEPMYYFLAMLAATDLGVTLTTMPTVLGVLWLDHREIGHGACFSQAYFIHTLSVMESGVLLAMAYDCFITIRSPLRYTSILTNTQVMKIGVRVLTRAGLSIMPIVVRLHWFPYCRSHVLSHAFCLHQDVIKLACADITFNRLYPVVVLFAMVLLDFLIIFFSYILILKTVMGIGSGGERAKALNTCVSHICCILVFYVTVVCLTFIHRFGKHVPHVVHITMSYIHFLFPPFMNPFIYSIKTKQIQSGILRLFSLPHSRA
How it was run: as §1

[11] = target: T11, OR51D1 (Homo sapiens) (UniProt Q8NGF3)
T11 sequence (whole entry): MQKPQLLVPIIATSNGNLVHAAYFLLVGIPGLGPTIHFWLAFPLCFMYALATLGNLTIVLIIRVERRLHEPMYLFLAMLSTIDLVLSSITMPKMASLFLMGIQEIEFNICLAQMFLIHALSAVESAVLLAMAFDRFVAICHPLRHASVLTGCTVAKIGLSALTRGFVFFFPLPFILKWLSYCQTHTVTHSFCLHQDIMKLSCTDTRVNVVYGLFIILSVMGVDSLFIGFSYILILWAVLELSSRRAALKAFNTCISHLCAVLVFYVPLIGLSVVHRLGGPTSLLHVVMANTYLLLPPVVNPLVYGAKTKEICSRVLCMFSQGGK
How it was run: as §1

[12] = target: T12, OR51E1 (Homo sapiens) (UniProt Q8TCB6)
T12 sequence (whole entry): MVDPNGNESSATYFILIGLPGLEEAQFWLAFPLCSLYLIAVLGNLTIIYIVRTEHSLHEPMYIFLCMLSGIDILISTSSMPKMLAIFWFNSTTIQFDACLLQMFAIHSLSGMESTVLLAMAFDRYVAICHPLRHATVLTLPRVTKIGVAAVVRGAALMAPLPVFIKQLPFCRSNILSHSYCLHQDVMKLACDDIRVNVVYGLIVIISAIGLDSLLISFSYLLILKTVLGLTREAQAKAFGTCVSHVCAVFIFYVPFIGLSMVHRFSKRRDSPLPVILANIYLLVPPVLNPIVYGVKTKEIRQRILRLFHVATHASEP
How it was run: as §1

[13] = target: T13, OR51E2 (Homo sapiens) (UniProt Q9H255)
T13 sequence (whole entry): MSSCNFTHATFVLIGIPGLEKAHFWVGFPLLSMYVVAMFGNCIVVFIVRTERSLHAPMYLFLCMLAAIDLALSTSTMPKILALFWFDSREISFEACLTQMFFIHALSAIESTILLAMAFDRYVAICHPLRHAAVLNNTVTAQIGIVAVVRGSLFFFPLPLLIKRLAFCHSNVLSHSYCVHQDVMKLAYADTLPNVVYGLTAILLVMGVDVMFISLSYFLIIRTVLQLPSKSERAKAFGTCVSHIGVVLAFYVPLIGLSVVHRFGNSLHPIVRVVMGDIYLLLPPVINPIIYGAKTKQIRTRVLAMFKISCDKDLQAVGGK
How it was run: as §1

[14] = target: T14, OR51F1 (Homo sapiens) (UniProt A6NGY5)
T14 sequence (whole entry): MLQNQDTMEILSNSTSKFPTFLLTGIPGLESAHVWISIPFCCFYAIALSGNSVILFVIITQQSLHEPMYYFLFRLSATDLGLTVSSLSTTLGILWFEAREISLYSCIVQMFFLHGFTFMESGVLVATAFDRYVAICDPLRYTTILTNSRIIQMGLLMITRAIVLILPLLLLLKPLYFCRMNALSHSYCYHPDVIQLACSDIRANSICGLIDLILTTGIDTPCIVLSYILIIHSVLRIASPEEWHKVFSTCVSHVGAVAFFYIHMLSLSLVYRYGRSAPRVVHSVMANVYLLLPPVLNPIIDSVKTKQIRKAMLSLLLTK
How it was run: as §1

[15] = target: T15, OR51F2 (Homo sapiens) (UniProt Q8NH61)
T15 sequence (whole entry): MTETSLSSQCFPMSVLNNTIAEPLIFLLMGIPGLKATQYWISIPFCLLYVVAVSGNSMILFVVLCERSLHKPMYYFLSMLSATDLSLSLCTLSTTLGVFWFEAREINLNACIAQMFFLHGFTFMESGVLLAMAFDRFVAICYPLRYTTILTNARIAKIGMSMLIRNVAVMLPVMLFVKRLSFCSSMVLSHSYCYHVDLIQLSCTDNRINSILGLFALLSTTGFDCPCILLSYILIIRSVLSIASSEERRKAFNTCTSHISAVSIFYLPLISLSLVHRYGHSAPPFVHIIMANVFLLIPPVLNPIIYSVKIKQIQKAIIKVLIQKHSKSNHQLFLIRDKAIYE
How it was run: as §1

[16] = target: T16, OR51G1 (Homo sapiens) (UniProt Q8NGK1)
T16 sequence (whole entry): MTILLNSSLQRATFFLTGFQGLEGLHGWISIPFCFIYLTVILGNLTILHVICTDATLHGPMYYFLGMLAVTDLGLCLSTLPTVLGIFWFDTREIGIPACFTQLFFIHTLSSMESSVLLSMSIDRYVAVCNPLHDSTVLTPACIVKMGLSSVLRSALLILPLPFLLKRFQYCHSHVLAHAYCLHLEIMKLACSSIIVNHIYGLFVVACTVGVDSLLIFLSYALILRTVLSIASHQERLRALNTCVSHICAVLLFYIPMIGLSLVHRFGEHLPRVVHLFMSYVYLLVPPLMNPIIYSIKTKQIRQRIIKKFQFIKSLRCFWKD
How it was run: as §1

[17] = target: T17, OR51G2 (Homo sapiens) (UniProt Q8NGK0)
T17 sequence (whole entry): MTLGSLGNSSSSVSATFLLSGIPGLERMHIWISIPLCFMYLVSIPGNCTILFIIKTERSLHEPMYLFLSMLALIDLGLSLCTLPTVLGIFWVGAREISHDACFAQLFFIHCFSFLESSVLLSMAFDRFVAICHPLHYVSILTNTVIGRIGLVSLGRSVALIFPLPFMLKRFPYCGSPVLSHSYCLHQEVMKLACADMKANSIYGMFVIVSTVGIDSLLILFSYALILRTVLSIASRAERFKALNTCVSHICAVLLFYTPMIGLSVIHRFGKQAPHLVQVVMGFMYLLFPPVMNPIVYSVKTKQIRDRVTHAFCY
How it was run: as §1

[18] = target: T18, OR51I1 (Homo sapiens) (UniProt Q9H343)
T18 sequence (whole entry): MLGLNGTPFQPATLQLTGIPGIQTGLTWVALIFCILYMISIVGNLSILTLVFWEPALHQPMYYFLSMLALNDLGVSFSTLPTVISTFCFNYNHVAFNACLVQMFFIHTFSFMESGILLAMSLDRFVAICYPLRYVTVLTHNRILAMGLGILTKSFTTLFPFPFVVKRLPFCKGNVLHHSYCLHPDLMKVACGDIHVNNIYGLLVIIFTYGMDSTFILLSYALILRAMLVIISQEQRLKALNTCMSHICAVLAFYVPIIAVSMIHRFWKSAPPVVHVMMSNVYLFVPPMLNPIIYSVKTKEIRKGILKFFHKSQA
How it was run: as §1

Measured: odorant receptor agonist call

CCCCCCCC(=O)OCC
inactive: [1]

CCCCC(S)C(C)CO (centres undefined)
inactive: all assays above

C=C1CCC2CC1C2(C)C (centres undefined)
inactive: [1]

CCCCCC(=O)C(C)C(C)=O (centres undefined)
inactive: all assays above

CCCCCCCCC(=O)O
inactive: [6] | [13]
active: [12]

CCCCCCCCCCCCCC(=O)OC
inactive: [1]

Cc1cnc(C)cn1
inactive: [1]

Cc1cccc(C)c1C
inactive: [1]
